Legend:
Angiotensin II receptor = biological target: T1, Angiotensin II receptor (Rattus norvegicus, UniProt P29089+P25095+P35351); experiment: Angiotensin II receptor antagonist activity was tested in rat isolated uterus assay using [Asp1,Ile5]ANG II (human angiotensin II) as the standard; assay type: functional, tissue-based
T1 sequence (P29089 whole entry): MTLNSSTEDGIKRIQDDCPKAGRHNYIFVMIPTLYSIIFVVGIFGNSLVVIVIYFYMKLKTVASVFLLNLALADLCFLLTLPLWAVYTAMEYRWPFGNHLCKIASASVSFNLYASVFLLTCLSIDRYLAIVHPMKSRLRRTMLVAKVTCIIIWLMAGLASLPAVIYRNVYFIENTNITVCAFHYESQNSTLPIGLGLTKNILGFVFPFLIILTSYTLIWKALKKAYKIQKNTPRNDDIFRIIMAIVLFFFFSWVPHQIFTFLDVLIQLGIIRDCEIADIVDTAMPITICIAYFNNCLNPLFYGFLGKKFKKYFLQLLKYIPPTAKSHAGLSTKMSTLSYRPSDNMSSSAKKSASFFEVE
T1 sequence (P25095 whole entry): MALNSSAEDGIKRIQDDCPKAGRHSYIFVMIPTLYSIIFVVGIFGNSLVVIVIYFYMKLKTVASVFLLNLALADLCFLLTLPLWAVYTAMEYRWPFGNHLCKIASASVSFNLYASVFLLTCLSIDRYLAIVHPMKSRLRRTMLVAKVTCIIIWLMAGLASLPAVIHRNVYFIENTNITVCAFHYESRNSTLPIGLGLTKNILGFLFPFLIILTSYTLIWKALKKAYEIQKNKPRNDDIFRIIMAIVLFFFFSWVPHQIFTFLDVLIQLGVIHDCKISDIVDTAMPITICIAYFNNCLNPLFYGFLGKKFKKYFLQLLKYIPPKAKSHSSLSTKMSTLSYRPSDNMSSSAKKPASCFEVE
T1 sequence (P35351 whole entry): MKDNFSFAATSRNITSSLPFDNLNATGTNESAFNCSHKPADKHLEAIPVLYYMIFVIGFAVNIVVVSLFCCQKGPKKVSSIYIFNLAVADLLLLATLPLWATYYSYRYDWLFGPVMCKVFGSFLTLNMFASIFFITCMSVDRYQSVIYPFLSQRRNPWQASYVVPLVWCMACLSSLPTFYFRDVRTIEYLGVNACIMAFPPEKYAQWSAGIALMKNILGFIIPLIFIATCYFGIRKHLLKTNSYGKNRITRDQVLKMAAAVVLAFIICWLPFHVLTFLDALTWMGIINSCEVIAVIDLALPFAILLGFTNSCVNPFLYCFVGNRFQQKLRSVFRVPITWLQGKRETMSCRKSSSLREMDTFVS
In short: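 Defatted, halved uterine horns from diethylstilbestrol-primed virgin Sprague-Dawley rats (150–250 g), at 1 g tension in a 3-mL bath at pH 7.0, oxygen-gassed (150 mM NaCl, 5.6 mM KCl, 0.18 mM CaCl2, 1.8 mM NaHCO3, 1.4 mM glucose). Isotonic recording of contraction. pA2 is the negative log of the antagonist concentration that cuts the response to an EC50 dose of human ANG II down to the response to half the EC50 dose. Mean ± SEM.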

[1] = biological target: T2, Angiotensin II receptor (Rattus norvegicus) (UniProt P29089+P25095+P35351); experiment: Angiotensin II receptor agonist activity was tested in rat isolated uterus assay using [Asp1,Ile5]ANG II (human angiotensin II) as the standard; assay type: functional, tissue-based
In short: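 Uterine horns from diethylstilbestrol-primed virgin Sprague-Dawley rats (150–250 g), defatted and halved. Each half held at 1 g tension in a 3-mL bath at pH 7.0, oxygen-gassed (150 mM NaCl, 5.6 mM KCl, 0.18 mM CaCl2, 1.8 mM NaHCO3, 1.4 mM glucose). Contractions recorded isotonically. Agonism measured by matching each response to an equivalent response to human ANG II. Mean ± SEM.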

[2] = biological target: T2, Angiotensin II receptor (Rattus norvegicus); experiment: Compound was evaluated for the antagonistic activity against rat Angiotensin II receptor by using isometric bioassay system; assay type: functional

SMILES | pA2 (Angiotensin II receptor) | Activity [1] [%] | Activity [2]
CC[C@H](C)[C@H](NC(=O)[C@@H]1CCCN1C(=O)[C@H](Cc1c[nH]cn1)NC(=O)[C@@H](NC(=O)[C@H](Cc1ccc(OC)cc1)NC(=O)[C@@H](NC(=O)[C@H](CCCN=C(N)N)NC(=O)CNC)C(C)C)[C@@H](C)CC)C(=O)O | 6.6 | < 0.1 | –
CC[C@H](C)[C@H](NC(=O)[C@H]1CCCN1C(=O)[C@H](Cc1c[nH]cn1)NC(=O)[C@@H](NC(=O)[C@@H](Cc1ccc(O)cc1)NC(=O)[C@@H](NC(=O)[C@H](CCCN=C(N)N)NC(=O)CNC)C(C)C)[C@@H](C)CC)C(=O)O | – | < 0.1 | –
CC[C@H](C)[C@H](NC(=O)[C@@H](NC(=O)[C@H](CCCN=C(N)N)NC(=O)CNC)C(C)C)C(=O)N[C@H](C(=O)N[C@@H](Cc1c[nH]cn1)C(=O)N1CCC[C@@H]1C(=O)N[C@@H](Cc1ccccc1)C(=O)O)[C@@H](C)CC | – | 0.2 | –
CC[C@H](C)[C@H](NC(=O)[C@@H](Cc1ccc(O)cc1)NC(=O)[C@@H](NC(=O)[C@H](CCCN=C(N)N)NC(=O)CNC)C(C)C)C(=O)N[C@@H](Cc1c[nH]cn1)C(=O)N1CCC[C@@H]1C(=O)N[C@@H](Cc1ccccc1)C(=O)O | – | 2 | –
CC[C@H](C)[C@H](NC(=O)[C@@H](NC(=O)[C@H](CCCN=C(N)N)NC(=O)CNC)C(C)C)C(=O)N[C@H](C(=O)N[C@@H](Cc1c[nH]cn1)C(=O)N1CCC[C@H]1C(=O)N[C@@H](Cc1ccccc1)C(=O)O)[C@@H](C)CC | < 6 | – | –
CC[C@H](C)[C@H](NC(=O)[C@H](Cc1ccc(OC)cc1)NC(=O)[C@@H](NC(=O)[C@H](CCCN=C(N)N)NC(=O)CNC)C(C)C)C(=O)N[C@@H](Cc1c[nH]cn1)C(=O)N1CCC[C@H]1C(=O)N[C@@H](Cc1ccccc1)C(=O)O | 7.5 | < 0.1 | 8.1
CC[C@H](C)[C@H](NC(=O)[C@H](Cc1ccc(OC)cc1)NC(=O)[C@@H](NC(=O)[C@H](CCCN=C(N)N)NC(=O)[C@@H]1CCCN1)C(C)C)C(=O)N[C@@H](Cc1c[nH]cn1)C(=O)N1CCC[C@@H]1C(=O)N[C@@H](Cc1ccccc1)C(=O)O | – | 0.3 | –
CC[C@H](C)[C@H](NC(=O)[C@@H]1CCCN1C(=O)[C@H](Cc1c[nH]cn1)NC(=O)[C@@H](NC(=O)[C@H](Cc1ccccc1)NC(=O)[C@@H](NC(=O)[C@H](CCCN=C(N)N)NC(=O)CNC)C(C)C)[C@@H](C)CC)C(=O)O | 6.7 | < 0.1 | –
CC[C@H](C)[C@H](NC(=O)[C@@H]1C[C@@H](O)CN1C(=O)[C@@H](NC(=O)[C@H](CCCN=C(N)N)NC(=O)CNC)C(C)C)C(=O)N[C@@H](Cc1c[nH]cn1)C(=O)N1CCC[C@@H]1C(=O)N[C@@H](Cc1ccccc1)C(=O)O | – | < 0.1 | –
CC[C@H](C)[C@H](NC(=O)[C@H](Cc1ccc(OC)cc1)NC(=O)[C@@H](NC(=O)[C@H](CCCN=C(N)N)NC(=O)[C@H](C)N)C(C)C)C(=O)N[C@@H](Cc1c[nH]cn1)C(=O)N1CCC[C@H]1C(=O)N[C@@H](Cc1ccccc1)C(=O)O | < 6 | – | –
CC[C@H](C)[C@H](NC(=O)[C@H](Cc1ccc(OC)cc1)NC(=O)[C@@H](NC(=O)[C@H](CCCN=C(N)N)NC(=O)[C@@H]1CCCN1)C(C)C)C(=O)N[C@@H](Cc1c[nH]cn1)C(=O)N1CCC[C@H]1C(=O)N[C@@H](Cc1ccccc1)C(=O)O | < 6 | – | –

Next, values leading:

pA2 (Angiotensin II receptor) | Activity [1] [%] | Activity [2] | SMILES
< 5.5 | < 0.1 | – | CC[C@H](C)[C@H](NC(=O)[C@@H](Cc1ccccc1)NC(=O)[C@@H](NC(=O)[C@H](CCCN=C(N)N)NC(=O)CNC)C(C)C)C(=O)N[C@@H](Cc1c[nH]cn1)C(=O)N1CCC[C@@H]1C(=O)N[C@@H](Cc1ccccc1)C(=O)O
– | < 0.1 | – | CC[C@H](C)[C@H](NC(=O)C1CCCN1C(=O)[C@H](Cc1c[nH]cn1)NC(=O)[C@@H](NC(=O)[C@H](Cc1ccc(O)cc1)NC(=O)[C@@H](NC(=O)[C@H](CCCN=C(N)N)NC(=O)CNC)C(C)C)[C@@H](C)CC)C(=O)O (single isomer, unassigned)
< 6 | – | – | CC[C@H](C)[C@H](NC(=O)[C@@H](NC(=O)[C@@H](NC(=O)[C@H](CCCN=C(N)N)NC(=O)CNC)C(C)C)[C@@H](C)O)C(=O)N[C@@H](Cc1c[nH]cn1)C(=O)N1CCC[C@H]1C(=O)N[C@@H](Cc1ccccc1)C(=O)O
< 5 | – | – | CC[C@H](C)[C@H](NC(=O)[C@@H]1C[C@@H](O)CN1C(=O)[C@@H](NC(=O)[C@H](CCCN=C(N)N)NC(=O)CNC)C(C)C)C(=O)N[C@@H](Cc1c[nH]cn1)C(=O)N1CCC[C@H]1C(=O)N[C@@H](Cc1ccccc1)C(=O)O
– | < 0.1 | – | CC[C@H](C)[C@H](NC(=O)[C@H](Cc1ccc(OC)cc1)NC(=O)[C@@H](NC(=O)[C@H](CCCN=C(N)N)NC(=O)[C@H](C)N)C(C)C)C(=O)N[C@@H](Cc1c[nH]cn1)C(=O)N1CCC[C@@H]1C(=O)N[C@@H](Cc1ccccc1)C(=O)O
< 6 | 0.2 | – | CCOc1ccc(C[C@H](NC(=O)[C@@H](NC(=O)[C@H](CCCN=C(N)N)NC(=O)CNC)C(C)C)C(=O)N[C@H](C(=O)N[C@@H](Cc2c[nH]cn2)C(=O)N2CCC[C@H]2C(=O)N[C@@H](Cc2ccccc2)C(=O)O)[C@@H](C)CC)cc1
– | 2 | – | CC[C@H](C)[C@H](NC(=O)[C@@H](NC(=O)[C@@H](NC(=O)[C@H](CCCN=C(N)N)NC(=O)CNC)C(C)C)[C@H](C)O)C(=O)N[C@@H](Cc1c[nH]cn1)C(=O)N1CCC[C@@H]1C(=O)N[C@@H](Cc1ccccc1)C(=O)O
< 6.5 | – | – | CC[C@H](C)[C@H](NC(=O)[C@@H](Cc1ccc(O)cc1)NC(=O)[C@@H](NC(=O)[C@H](CCCN=C(N)N)NC(=O)CNC)C(C)C)C(=O)N[C@@H](Cc1c[nH]cn1)C(=O)N1CCC[C@H]1C(=O)N[C@@H](Cc1ccccc1)C(=O)O
7.9 | 22 | – | CC[C@H](C)[C@H](NC(=O)[C@H](Cc1ccccc1)NC(=O)[C@@H](NC(=O)[C@H](CCCN=C(N)N)NC(=O)CNC)C(C)C)C(=O)N[C@@H](Cc1c[nH]cn1)C(=O)N1CCC[C@H]1C(=O)N[C@@H](Cc1ccccc1)C(=O)O
< 5 | < 0.1 | – | CC[C@H](C)[C@H](NC(=O)[C@H]1CCCN1C(=O)[C@H](Cc1c[nH]cn1)NC(=O)[C@@H](NC(=O)[C@@H](Cc1ccccc1)NC(=O)[C@@H](NC(=O)[C@H](CCCN=C(N)N)NC(=O)CNC)C(C)C)[C@@H](C)CC)C(=O)O

Reference: ChEMBL document CHEMBL1123284, “Structure-activity relationships for the competitive angiotensin antagonist [sarcosine,O-methyltyrosine4]angiotensin II (sarmesin)” (J Med Chem, 1986)
